Assay results as given in ChEMBL document CHEMBL1143563, “Enantiospecificity of glutamate carboxypeptidase II inhibition” (J Med Chem, 2005).
pEC50, pIC50: −log10 of the molar value.

Tests used:
[1] = species on record: Rattus norvegicus; assay: Neuroprotective effect against ischemic injury with median effective concentration in rat; assay type: functional
In short: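 Cerebral ischemia was simulated in a cell culture model by exposing rat cortical cultures to potassium cyanide and 2-deoxyglucose. Neuroprotection against this injury was reported as a median effective concentration.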

[2] = In vitro inhibition of N-acetyl-L-aspartyl-[3H]L-glutamate binding to Glutamate carboxypeptidase II
In short: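 Purified recombinant GCP II was incubated with radiolabelled substrate N-acetyl-L-aspartyl-[3H]-L-glutamate, and inhibition was reported as IC50. Values are mean ± SD of at least triplicate experiments; where only two experiments were run, the value is the mean of the duplicates.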

pIC50 [2]	SMILES	pEC50 [1]
	O=C(O)CC[C@H](CP(=O)(O)O)C(=O)O	9.70
5.85	O=C(O)CC[C@@H](CP(=O)(O)Cc1c(F)c(F)c(F)c(F)c1F)C(=O)O	6.39
	O=C(O)CC[C@@H](CP(=O)(O)O)C(=O)O	7.15
7.47	O=C(O)CC[C@H](CP(=O)(O)Cc1c(F)c(F)c(F)c(F)c1F)C(=O)O	8.39
	O=C(O)CCC(CP(=O)(O)O)C(=O)O (centres undefined)	8.92
	O=C(O)CCC(CCCS)C(=O)O (racemic)	7.89
	O=C(O)CCC(CP(=O)(O)Cc1c(F)c(F)c(F)c(F)c1F)C(=O)O (racemic)	8.02
